The values below come from PubChem BioAssay.

Calls of active or inactive are those of the source.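 How the source made its calls, unless noted: active means inhibition at or above 50% at 10 µM; inactive means inhibition below 50%.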

The nature of assay [1]: inhibitors of TNFa-induced NFkB p65 translocation, primary screen, imaging, HUVEC, MLSMR starter and 10KST1 sets (AID 438;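 active means inhibition above 20% together with a positive visual image hit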;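 further: compound added about 3h40 before a 20 min TNFalpha stimulation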;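 on inhibition: signal is the nuclear over cytoplasmic p65 intensity ratio per well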). As to conditions: HUVEC TNFa-induced p65 nuclear translocation; cell count: measured here: nuclei count (cytotoxicity indicator), at 2.08 µM; inhibition: at 2 µM, stronger effect = higher value, 0% TNFa-plus-vehicle, 100% no-TNFa wells.
Assay [2] can be described thus: inhibitors of mutant huntingtin aggregation, primary screen, imaging, exon1htt(103Q)mCFP cells, high-content imaging (AID 483;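 active means visual image review flags a hit and inhibition of aggregation exceeds 20%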;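 further: compound exposure lasted 3 days before fixation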;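 on nuclei count: percent of the per-plate median nuclei count of sample wells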). The note with it: exon1htt(103Q)mCFP cell line, aggregate imaging, at 2 µM; inhibition of aggregation: stronger effect = higher value; nuclei count: measured here: cell count, toxicity.
The nature of assay [3]: inhibitors of E-selectin induction by TNFa, primary screen, imaging, HUVEC, immunofluorescence, MLSMR starter and 10KST1 sets (AID 487;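 active means visually confirmed hit in the image check and inhibition above 20%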;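 on inhibition: signal is fraction of cell area covered by stained E-selectin grains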;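 on nuclei count: 100% = median nuclei count of all wells on the same plate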). The note with it: HUVEC TNFalpha-induced E-selectin immunofluorescence imaging, at 2 µM; inhibition: stronger effect = higher value; nuclei count: measured here: cell number, toxicity.
The target in assay [4] is Voltage-gated potassium channel subunit beta-2 (Rattus norvegicus) (UniProt P62483). Description: KvBeta enzyme negative modulators, primary screen, biochemical, NADPH fluorescence (AID 622;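 active means fluorescence slope higher than the sample average by over 3 SD, cut at about -0.22 in these data, passing the limit was not always enough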;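 further: slope of raw intensity against log time taken from 70 to 1610 s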). The note with it: recombinant KvBeta, 4-cyanobenzaldehyde reduction, at 10 µM, stronger effect = higher value.
For assay [5] the target is unchanged. Description: KvBeta positive modulators, primary screen, biochemical, NADPH fluorescence (AID 623;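 active means NADPH fluorescence slope more negative than the mean of all samples by about 3 SD, 99.7% confidence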;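 further: fluorescence intensity change per second fitted from 20 to 320 s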). As to conditions: Recombinant KvBeta, NADPH fluorescence decrease slope, 10 min; at 10 µM; stronger effect = lower value.
Assay [6] concerns the target Alpha-2C adrenergic receptor (Homo sapiens) (UniProt P18825). Description: modulators of alpha2C/GIRK thallium flux, primary screen, cell-based, HEK293 alpha2C/GIRK1/2 (AID 624;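 active means fluorescence slope after compound addition differing from the mean of all screened samples at 99.7% confidence, in either direction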;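 further: slope of fluorescence ratio to pre-addition baseline per second over 15 to 24 s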). As to conditions: thallium flux BTC fluorescence, at 10 µM, actives lie on both sides.
Assay [7] is described as follows: inhibitors of Sendai virus-induced IRF3 signaling, primary screen, TLR/RLR signaling modifier project, cell-based, Sendai virus stimulus, luciferase, 10K MLSCN set (AID 602276).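 Further: firefly luciferase from ISG56 promoter only with Renilla not read in this screen; 0% = Sendai virus plus DMSO and 100% = medium plus DMSO without virus.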 The note with it: HEK293 RL24 IRF3 luciferase reporter, at 10 µM, stronger effect = higher value.
A short description of assay [8]: inhibitors of poly I:C-induced TLR3 signaling, primary screen, cell-based, poly I:C stimulus, luciferase, 10K MLSCN set (AID 602277;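 active means inhibition of the reporter signal at or above 50%; inactive means inhibition below 50%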). The note with it: HEK293-TLR3 RL24 IRF3 luciferase reporter, at 10 µM, stronger effect = higher value.
Assay [9] in a line: inhibitors of larval lipid processing in zebrafish, primary screen, whole organism, PED6 fluorescence, gall bladder and intestine (AID 686;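 active means a full or partial loss of lipid-probe fluorescence in the fish gall bladder, intestine or both, judged by eye; inactive means no fluorescence loss, or compound toxic to the fish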;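 further: larvae 5 to 7 days old with five fish per well; signal comes from phospholipase A2 cleavage of quenched PED6 carried via bile; overnight exposure to compound and PED6 before scoring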). The note with it: Zebrafish larvae PED6 lipid processing, fluorescence scoring; screened at 20 µM (by protocol). The procedure, abridged:
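System: live zebrafish larvae aged 5-7 days, whole organism; measure: graded gall bladder and intestinal fluorescence inhibition per well; incubation: overnight exposure; reagent: ingested quenched lipid PED6 at 100 nM; signal: By-eye fluorescence microscopy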

Sequence of Voltage-gated potassium channel subunit beta-2 (Rattus norvegicus) (P62483 whole entry, looked up): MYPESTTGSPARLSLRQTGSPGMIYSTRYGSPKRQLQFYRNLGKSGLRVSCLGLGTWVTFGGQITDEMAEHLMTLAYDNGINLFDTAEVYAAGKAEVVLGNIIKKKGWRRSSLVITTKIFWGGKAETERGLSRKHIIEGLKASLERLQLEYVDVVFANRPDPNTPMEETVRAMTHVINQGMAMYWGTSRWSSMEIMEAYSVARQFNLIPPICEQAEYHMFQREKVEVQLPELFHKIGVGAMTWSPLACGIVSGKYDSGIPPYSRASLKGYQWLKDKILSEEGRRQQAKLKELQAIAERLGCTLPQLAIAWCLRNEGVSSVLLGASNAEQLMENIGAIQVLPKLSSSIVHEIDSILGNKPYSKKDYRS
Sequence of Alpha-2C adrenergic receptor (Homo sapiens) (P18825 whole entry, looked up): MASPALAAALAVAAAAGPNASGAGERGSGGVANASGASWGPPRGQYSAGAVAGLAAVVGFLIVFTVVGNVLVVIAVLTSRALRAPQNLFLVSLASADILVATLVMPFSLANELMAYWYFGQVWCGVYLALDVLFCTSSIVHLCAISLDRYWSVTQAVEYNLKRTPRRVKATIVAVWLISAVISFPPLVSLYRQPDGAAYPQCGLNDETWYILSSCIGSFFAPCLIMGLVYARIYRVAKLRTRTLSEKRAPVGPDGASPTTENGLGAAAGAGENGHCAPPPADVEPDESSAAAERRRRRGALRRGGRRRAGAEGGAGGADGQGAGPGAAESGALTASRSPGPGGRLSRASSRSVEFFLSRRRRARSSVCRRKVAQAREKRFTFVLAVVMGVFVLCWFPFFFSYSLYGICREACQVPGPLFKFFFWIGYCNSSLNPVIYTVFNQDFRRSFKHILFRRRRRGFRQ

With `COc1ccc(-c2nc(SC)n(S(=O)(=O)c3ccccc3)n2)cc1`, the cell count in assay [1] is 683. Also, the inhibition in assay [1] was -1.9% (inactive); in assay [3], -122% (inactive); in [7] it was -26% (inactive); in assay [8] it was -119% (inactive). Moreover, the inhibition of aggregation in assay [2] was 7.6% (inactive). The nuclei count is 99.4% in [2] and 109% in assay [3]. The fluorescence slope in assay [4] is -0.476 (inactive). For the same molecule, the NADPH fluorescence slope in assay [5] is 9.5e-05 (inactive). In assay [6], the slope is 0.00851 (inactive).
`O=C(CCn1c(=O)sc2ccccc21)NCc1ccc2c(c1)OCO2`: the cell count in [1] came to 294. The inhibition in [1] is -11.1% (inactive); in assay [3] it was -28.3% (inactive); in [7] it was -17% (inactive); in assay [8], -12.6% (inactive). In [2], the inhibition of aggregation is 15.6% (inactive). The values for the nuclei count in assay [2] and in [3] were 92.7% and 115%, respectively. For the same molecule, the fluorescence slope in assay [4] is -0.353 (inactive). For the same molecule, the NADPH fluorescence slope in assay [5] is -5.2e-05 (inactive). The slope in assay [6] is 0.00437 (inactive).
With `CCOc1ccc(NCCC(=O)c2ccc3c(c2)OCO3)cc1`, the cell count in assay [1] turned out to be 624. For the same molecule, the inhibition was -5.4% (inactive) in assay [1], 0% (inactive) in assay [3], 2.87% (inactive) in assay [7] and 12.5% (inactive) in assay [8]. In addition, the inhibition of aggregation in assay [2] is 29.9% (inactive). The nuclei count in [2] amounted to 96.9%; in assay [3] it was 103%. In [4], the fluorescence slope is -0.326 (inactive). The NADPH fluorescence slope in assay [5] was 8.4e-06 (inactive). The slope in assay [6] was 0.00304 (inactive).
Consider `CCOC(=O)n1c(SCC(=O)N(CC)CC)nc2ccccc21`, for which, in assay [1], the cell count was 522. For the same molecule, the inhibition in assay [1] is 1% (inactive); in assay [3], 44.9% (inactive); in assay [7], 0.265% (inactive); in [8] it was -26.4% (inactive). Further, in [2], the inhibition of aggregation is 10.7% (inactive). Besides, the nuclei count in [2] is 102%; in assay [3] it was 93.9%. Further, the fluorescence slope in assay [4] is -0.597 (inactive). Also, the NADPH fluorescence slope in assay [5] was -4.3e-05 (inactive). The slope in [6] was 0.00594 (inactive).
Consider `N#Cc1c(N2CCCC2)nc(N)c2c(N)nc(N3CCCC3)cc12`, for which, in assay [1], the cell count amounted to 581. Further, the inhibition in [1] was -9.2% (inactive); in assay [3], -144% (inactive); in assay [7], -6.36% (inactive); in assay [8], 2.26% (inactive). For the same molecule, the inhibition of aggregation in assay [2] was -6.2% (inactive). For the same molecule, the nuclei count was 84.2% in assay [2] and 160% in assay [3]. In assay [4], the fluorescence slope is -0.0789 (active). The NADPH fluorescence slope in [5] is 1.7e-06 (inactive). In addition, the slope in assay [6] is 0.0051 (inactive).
As to `C=CCOc1ccc(CN(C)CC(=O)N(CC(C)C)c2c(N)n(CC(C)C)c(=O)[nH]c2=O)cc1`, the cell count in [1] is 492. The inhibition in assay [1] is 8.3% (inactive); in assay [3] it was -77.8% (inactive); in assay [7], 21.6% (inactive); in [8] it was 19.4% (inactive). Also, the inhibition of aggregation in assay [2] was -8.7% (inactive). Moreover, the nuclei count was 101% in assay [2] and 123% in assay [3]. Besides, the fluorescence slope in [4] is -0.452 (inactive). The NADPH fluorescence slope in assay [5] was -4.3e-05 (inactive). In addition, the slope in assay [6] was 0.00414 (inactive). Moreover, the outcome in assay [9] was inactive.
As for `CCCCOCCCNC(=O)COc1ccccc1`, the cell count in [1] stood at 360. In addition, the inhibition in assay [1] was -3.4% (inactive); in assay [3] it was -3.5% (inactive); in [7] it was 17.8% (inactive); in [8] it was 29.4% (inactive). In addition, the inhibition of aggregation in assay [2] was -12.1% (inactive). The nuclei count was 113% in [2] and 114% in [3]. Besides, the fluorescence slope in assay [4] was -0.398 (inactive). For the same molecule, in [5], the NADPH fluorescence slope is -6.8e-05 (inactive). In addition, the slope in assay [6] was 0.00485 (inactive).
Take `COc1cccc(Nc2nnc(SCC(=O)N3CC(C)OC(C)C3)s2)c1` (stereo unspecified): in [1], the cell count turned out to be 448. The inhibition in assay [1] was 4.8% (inactive); in [3], -19.6% (inactive); in assay [7], -1.41% (inactive); in [8], -10% (inactive). The inhibition of aggregation in assay [2] is 14.5% (inactive). For the same molecule, the results for the nuclei count in assay [2] and in assay [3] were 73.5% and 117%, respectively. Besides, in assay [4], the fluorescence slope was -0.409 (inactive). Also, the NADPH fluorescence slope in assay [5] was -9.2e-05 (inactive). Further, the slope in assay [6] is 0.00562 (inactive). Moreover, in assay [9], the molecule was called inactive.
With `CCn1cc(C(=O)NCCC2=CCCCC2)c(=O)c2cc(S(=O)(=O)N(C)C)ccc21`, in assay [1], the cell count was 458. Also, the inhibition in assay [1] was -6.1% (inactive); in assay [3] it was -45.7% (inactive); in assay [7], 3.13% (inactive); in assay [8], 17.6% (inactive). For the same molecule, the inhibition of aggregation in assay [2] was 38.5% (active). Moreover, the nuclei count came out at 79% in assay [2] and 93.2% in [3]. Further, in [4], the fluorescence slope was -0.563 (inactive). The NADPH fluorescence slope in assay [5] was -4.1e-05 (inactive). The slope in [6] is 0.00705 (inactive).
